Our source for the Activity, CC50 and EC50 values is ChEMBL document CHEMBL1156068, “Synthesis, pharmacological and antiviral activity of 1,3-thiazepine derivatives” (Eur J Med Chem, 2009).

pEC50: −log10 of the molar value. The source made the active and inactive calls. The calls are words filed in the database; no cut-off is given here.

Data set [1] has as its system Human alphaherpesvirus 1. The data set can be described thus: Antiviral activity against HSV1 infected in african green monkey Vero76 cells after 3 days by plaque reduction assay. It is filed as functional, organism-based. To be noted: Vero 76. The method in brief: (§1)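 Vero 76 monolayers (2×10^5 cells/well, overnight) infected to give 50–100 PFU/well. Unadsorbed virus removed, then DMEM with 1% FCS, 0.75% methylcellulose and serial compound dilutions added. Incubated at 37 °C for 3 days (CVB-2, HSV-1) or 5 days (RSV). Fixed and stained with 50% ethanol/0.8% crystal violet in PBS; plaques counted.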

Data set [2] has as its system Yellow fever virus. As to the kind of experiment: Antiviral activity against Yellow fever virus infected in BHK-21 cells assessed as protection against virus induced cytopathogenicity after 3 to 4 days by MTT assay. It is filed as functional, organism-based. An outline of the steps:
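BHK cells were seeded at 5 × 10^4 per well and grown overnight to monolayers, then infected at m.o.i. 0.01 in serum-free medium. One hour later, MEM Earle's with 1% FCS (final) and serial compound dilutions were added. After 3–4 days at 37 °C, viability was read by MTT. EC50 is the concentration giving 50% protection from virus-induced cytopathogenicity.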

The nature of data set [3]: Cytotoxicity against human MT4 cells assessed as reduction of cell viability after 96 hrs by MTT assay. It is filed as cell-based. An outline of the steps: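 Exponentially growing, mock-infected MT-4 cells were seeded at 1×10^5 cells mL-1 in RPMI-1640 with 10% FCS and penicillin/streptomycin, with serial compound dilutions. Incubated 96 h at 37 °C, 5% CO2, then viability read by MTT. CC50 is the concentration reducing viability by 50%.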

In data set [4] the test system is Coxsackievirus B2. As to the kind of experiment: Antiviral activity against Coxsackie virus B2 infected in african green monkey Vero76 cells after 3 days by plaque reduction assay. The class given is functional, organism-based. To be noted: Vero 76. An outline of the steps: as §1
Data set [5] concerns Respiratory syncytial virus. As to the kind of experiment: Antiviral activity against Respiratory syncytial virus infected in african green monkey Vero76 cells after 5 days by plaque reduction assay. The class given is functional, organism-based. To be noted: Vero 76. An outline of the steps:
as §1

In data set [6] the test system is Bovine viral diarrhea virus 1. As to the kind of experiment: Antiviral activity against Bovine viral diarrhea virus infected in MDBK cells assessed as protection against virus induced cytopathogenicity after 3 to 4 days by MTT assay. The class given is functional, organism-based. The method in brief:
(§2)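 Monolayers were grown overnight at 37 °C, 5% CO2: MDBK at 3×10^4 cells/well, BHK at 5×10^4 cells/well. Cells infected at m.o.i. 0.01. After 1 h, serial compound dilutions added in MEM with 1% FCS. Viability read by MTT after 3–4 days at 37 °C. EC50 is the concentration giving 50% protection from cytopathogenicity.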

Data set [7] deals with Vaccinia virus. As to the kind of experiment: Antiviral activity against Vaccinia virus infected in african green monkey Vero76 cells after 3 days by plaque reduction assay. It is filed as functional, organism-based. To be noted: Orthopoxvirus vaccinia; Vero 76.
For data set [8], the system named is Mammalian orthoreovirus 1. As to the kind of experiment: Antiviral activity against Reo virus type-1 infected in BHK-21 cells assessed as protection against virus induced cytopathogenicity after 3 to 4 days by MTT assay. It is filed as functional, organism-based. The method in brief:
as §2

Data set [9] deals with Vesicular stomatitis virus. The data set can be described thus: Antiviral activity against Vesicular stomatitis virus infected in african green monkey Vero76 cells after 2 days by plaque reduction assay. It is filed as functional, organism-based. Particulars: Vero 76.
Data set [10] deals with Human immunodeficiency virus 1. As to the kind of experiment: Antiviral activity against wild type HIV1 3B infected in human MT4 cells assessed as protection against virus induced cytopathogenicity after 4 days by MTT assay. The class given is functional, organism-based. Particulars: Human immunodeficiency virus 1, 3B, MT4, 96 h. The method in brief:
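MT-4 cells (1×10^4/well) in RPMI with serial compound dilutions were infected with HIV-1 (100 CCID50; m.o.i. 0.01). After 4 days, viability was measured by MTT. EC50 is the concentration giving 50% protection from virus-induced cytopathogenicity. Compounds were prepared as 100 mM DMSO stocks diluted in medium.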

Data set [11] has as its system Poliovirus 1. The data set can be described thus: Antiviral activity against Poliovirus type 1 Sabin infected in african green monkey Vero76 cells after 2 days by plaque reduction assay. To be noted: Vero 76. The class given is functional, cell-based.

For `CC1=CC2C(C(C)C)CC1C1C(=O)N(N3CCCCS/C3=N\c3ccc(F)cc3)C(=O)C21` (configuration not stated), the result in data set [1], in data set [2], in [4], in data set [5], in [6] and in [7] was inactive. The outcome in data set [8], in data set [9] and in [11] was inactive. In data set [3], the CC50 at 96 h came out at 49 µM. Also, the pEC50 in data set [10] is < 4.31.
Take `CC1=CC2C(C(C)C)CC1C1C(=O)N(NC(=S)Nc3ccc(Cl)c(Cl)c3)C(=O)C21` (configuration not stated): the result in data set [1], in data set [2], in data set [4], in [5], in data set [6] and in data set [7] was inactive. The result in data set [8], in data set [9] and in [11] was inactive. Moreover, the CC50 at 96 h in data set [3] came to 41 µM. The pEC50 in data set [10] is < 4.39.
Consider `CC(C)C12C=CC(C)(CC1)C1C(=O)N(N3CCCCS/C3=N\c3ccc(F)cc3)C(=O)C12` (configuration not stated), for which the outcome in [1], in data set [2], in data set [4], in data set [5], in data set [6] and in data set [7] was inactive. In addition, the outcome in data set [8], in data set [9] and in data set [11] was inactive. In addition, in data set [3], the CC50 at 96 h was 86 µM. Moreover, the negative logarithm of the EC50 (pEC50) in data set [10] was < 4.07.
Regarding `C=CC/N=C1\SCCCCN1N1C(=O)C2C3CC(C(C)C)C(C=C3C)C2C1=O` (configuration not stated), the outcome in data set [1], in data set [2], in data set [4], in data set [5], in data set [6] and in [7] was inactive. Further, the result in [8], in data set [9] and in data set [11] was inactive. In [3], the CC50 at 96 h came out at 59 µM. Further, the pEC50 in data set [10] was < 4.23.
Take `CC1=CC2C(C(C)C)CC1C1C(=O)N(N3CCCCS/C3=N\Cc3ccccc3)C(=O)C21` (configuration not stated): the outcome in data set [1], in data set [2], in data set [4], in data set [5], in [6] and in [7] was inactive. Also, the outcome in data set [8], in data set [9] and in data set [11] was inactive. For the same compound, the CC50 at 96 h in data set [3] came out at 47 µM. The pEC50 in data set [10] was < 4.33.
As for `CC1=CC2C(C(C)C)CC1C1C(=O)N(NC(=S)NCc3ccccc3)C(=O)C21` (configuration not stated), the outcome in data set [1], in data set [4], in data set [5], in data set [7], in [8] and in data set [9] was inactive. Moreover, in data set [11], the result was inactive. Besides, the pEC50 in data set [2] is 4.39; in data set [6] (Bovine viral diarrhea virus isolates and strains), 4.28; in data set [10], 4.52. The cytotoxic concentration (CC50) at 96 h in data set [3] worked out at 54 µM.
For `CC(C)C12C=CC(C)(CC1)C1C(=O)N(NC(=S)Nc3ccc(Cl)c(Cl)c3)C(=O)C12` (configuration not stated), the outcome in [1], in data set [2], in data set [4], in data set [5], in data set [6] and in [7] was inactive. The result in data set [8], in data set [9] and in data set [11] was inactive. For the same compound, the CC50 at 96 h in [3] is 59 µM. The pEC50 in [10] is < 4.23.
Regarding `CC(C)C12C=CC(C)(CC1)C1C(=O)N(NC(=S)Nc3ccc(I)cc3)C(=O)C12` (configuration not stated), the result in data set [1], in data set [2], in data set [4], in data set [5], in data set [6] and in data set [7] was inactive. For the same compound, the outcome in [8], in data set [9] and in [11] was inactive. Besides, in [3], the CC50 at 96 h was > 100 µM. Besides, the pEC50 in [10] is < 4.00.
Consider `CC(C)C12C=CC(C)(CC1)C1C(=O)N(N3CCCCS/C3=N\c3ccc(Cl)cc3)C(=O)C12` (configuration not stated), for which the outcome in data set [1], in data set [2], in data set [4], in data set [5], in [6] and in data set [7] was inactive. Also, the outcome in data set [8], in [9] and in data set [11] was inactive. Moreover, in data set [3], the CC50 at 96 h came out at 32 µM. Moreover, in [10], the pEC50 is < 4.49.
Regarding `CC1=CC2C(C(C)C)CC1C1C(=O)N(NC(=S)Nc3ccc(Cl)cc3)C(=O)C21` (configuration not stated), the outcome in data set [1], in [2], in data set [4], in data set [5], in data set [6] and in data set [7] was inactive. Moreover, the result in [8], in data set [9] and in data set [11] was inactive. In [3], the CC50 at 96 h turned out to be 45 µM. Further, the pEC50 in data set [10] is < 4.35.
For `CC1=CC2C(C(C)C)CC1C1C(=O)N(NC(=S)Nc3ccc(F)cc3)C(=O)C21` (configuration not stated), the result in data set [1], in data set [2], in data set [4], in data set [5], in [6] and in data set [7] was inactive. Moreover, the outcome in [8], in data set [9] and in data set [11] was inactive. In data set [3], the CC50 at 96 h came to 69 µM. Moreover, the pEC50 in [10] is < 4.16.
Turning to `CC(C)C12C=CC(C)(CC1)C1C(=O)N(N3CCCCS/C3=N\c3ccc(I)cc3)C(=O)C12` (configuration not stated), the result in data set [1], in data set [2], in data set [4], in [5], in [6] and in data set [7] was inactive. Moreover, the outcome in data set [8], in data set [9] and in [11] was inactive. Also, the CC50 at 96 h in [3] is 59 µM. The pEC50 in [10] is < 4.23.
